Data as given in ChEMBL document CHEMBL3227926, “2-Mercaptoacetamidines as gastric antisecretory agents” (J Med Chem, 1979).

Tests used:
Canis familiaris [1] = experiment: Inhibition of gastrin tetrapeptide-induced gastric secretion in beagle dog at 16 mg/kg administered directly into stomach via gastric cannula measured after 2 hrs of stimulation; format: functional; settings: Canis lupus familiaris
Summary of the method: (§1)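 Conscious female beagles (5-9 kg) with chronic gastric fistula. Dose in 50 mL 1% methylcellulose was put into the stomach via the cannula 1 h before gastrin tetrapeptide 64 µg/kg sc (from 640 µg/mL in 30% Me2SO); controls got vehicle. Juice was collected for 2 h. Volume was measured, titratable acid obtained by titration to pH 7 with 0.01 N NaOH, and total acid taken as volume × concentration.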

Canis familiaris [2] = experiment: Inhibition of gastrin tetrapeptide-induced gastric secretion in beagle dog at 8 mg/kg administered directly into stomach via gastric cannula measured after 2 hrs of stimulation; format: functional; settings: Canis lupus familiaris; summary of the method: as §1
Canis familiaris [3] = experiment: Toxicity in beagle dog assessed as emesis administered directly into stomach via gastric cannula; format: organism-based, Canis lupus familiaris; settings: in vivo, other
Canis familiaris [4] = experiment: Toxicity in beagle dog assessed as tachycardia administered directly into stomach via gastric cannula; format: organism-based, Canis lupus familiaris; settings: in vivo, other
Canis familiaris [5] = experiment: Toxicity in beagle dog assessed as gastric bleeding administered directly into stomach via gastric cannula; format: organism-based, Canis lupus familiaris; settings: in vivo, other
Canis familiaris [6] = experiment: Inhibition of gastrin tetrapeptide-induced gastric secretion in beagle dog at 4 mg/kg administered directly into stomach via gastric cannula measured after 2 hrs of stimulation; format: functional; settings: Canis lupus familiaris; summary of the method: as §1

Row | SMILES | inhibition in vivo at 16 mg/kg (Canis familiaris [1]) [%] | inhibition in vivo at 8 mg/kg (Canis familiaris [2]) [%] | Activity (Canis familiaris [3]) | Activity (Canis familiaris [4]) | Activity (Canis familiaris [5]) | inhibition in vivo at 4 mg/kg (Canis familiaris [6]) [%]
1 | Cl.N=C(CSSCC(=N)NCC12CC3CC(CC(C3)C1)C2)NCC12CC3CC(CC(C3)C1)C2 | 80 | 62 | Toxic | Toxic | Toxic | –
2 | Cl.N=C(CS)N1CCOCC1 | 23 | 2 | Toxic | Toxic | Toxic | –
3 | Cl.N=C(CS)NC12CC3CC(CC(C3)C1)C2 | 86 | 61 | Toxic | Toxic | Toxic | –
4 | Cl.N=C(CS)NC1C2CC3CC(C2)CC1C3 (configuration not stated) | 85 | – | Toxic | Toxic | Toxic | –
5 | Cl.N=C(CS)NCC1C2CC3CC(C2)CC1C3 (configuration not stated) | – | 67 | Toxic | Toxic | Toxic | –
6 | Cl.N=C(CS)NCCC12CC3CC(CC(C3)C1)C2 | 100 | 61 | Toxic | Toxic | Toxic | 0
7 | Cl.N=C(CS)NCCCC12CC3CC(CC(C3)C1)C2 | – | 81 | Toxic | Toxic | Toxic | 36
8 | Cl.N=C(CS)NCCCCC12CC3CC(CC(C3)C1)C2 | – | 67 | Toxic | Toxic | Toxic | 0
9 | Cl.N=C(CS)NCCCCCC12CC3CC(CC(C3)C1)C2 | – | 9 | Toxic | Toxic | Toxic | –
10 | Cl.N=C(N)CS | – | 89 | Toxic | Toxic | Toxic | –
11 | CC(C)NC(=N)CS.Cl | – | 58 | Toxic | Toxic | Toxic | –
12 | CC(C)(C)CNC(=N)CS.Cl | – | 95 | Toxic | Toxic | Toxic | 25
13 | Cl.N=C(CS)NCC1CCCCC1 | – | 86 | Toxic | Toxic | Toxic | –
14 | Cl.N=C(CS)NCC12CCC(CC1)C2 | – | 91 | Toxic | Toxic | Toxic | 0
15 | Cl.N=C(CS)NCC12CCC(CC1)CC2 | – | 87 | Toxic | Toxic | Toxic | 48
16 | Cl.N=C(CS)NCC12CCCC(CC1)C2 (configuration not stated) | – | 95 | Toxic | Toxic | Toxic | 0
17 | Cl.N=C(CS)NCC12CCCC(CCC1)C2 | 23 | 67 | Toxic | Toxic | Toxic | –
18 | Cl.N=C(CS)NCC1CC2C3CCC(C3)C2C1 (configuration not stated) | – | 70 | Toxic | Toxic | Toxic | –
19 | Cl.N=C(CS)NCC12CCC(C(=O)O)(CC1)CC2 | – | 0 | Toxic | Toxic | Toxic | –
20 | Cl.N=C(CS)NCc1ccccc1 | – | 83 | Toxic | Toxic | Toxic | 29
21 | Cl.N=C(CS)NCc1ccncc1 | – | 85 | Toxic | Toxic | Toxic | –
22 | Cl.N=C(CS)NCc1ccccn1 | – | 82 | Toxic | Toxic | Toxic | –
23 | Cl.N=C(CS)NC/C=C/c1ccccc1 | – | 53 | Toxic | Toxic | Toxic | –
24 | Cl.N=C(CS)NCC(c1ccccc1)c1ccccc1 | 60 | 0 | Toxic | Toxic | Toxic | –
25 | Cl.N=C(CS)NC(c1ccccc1)c1ccccc1 | 82 | – | Toxic | Toxic | Toxic | –
26 | Cl.N=C(CS)NC(c1ccccc1)c1ccc(Cl)cc1 (configuration not stated) | 87 | – | Toxic | Toxic | Toxic | –
27 | Cl.N=C(CS)NC(Cc1ccccc1)c1ccccc1 (configuration not stated) | 84 | – | Toxic | Toxic | Toxic | –

Row | SMILES | inhibition in vivo at 16 mg/kg (Canis familiaris [1]) [%] | inhibition in vivo at 8 mg/kg (Canis familiaris [2]) [%] | Activity (Canis familiaris [3]) | Activity (Canis familiaris [4]) | Activity (Canis familiaris [5]) | inhibition in vivo at 4 mg/kg (Canis familiaris [6]) [%]
28 | Cl.N=C(CS)NC1CCCC1 | – | 100 | Toxic | Toxic | Toxic | 63
29 | Cl.N=C(CS)NC1CCCCC1 | – | 79 | Toxic | Toxic | Toxic | 37
30 | Cl.N=C(CS)NC1Cc2ccccc2C1 | 100 | – | Toxic | Toxic | Toxic | –
31 | Cl.N=C(CS)NC1CCc2ccccc21 (configuration not stated) | 85 | 20 | Toxic | Toxic | Toxic | –
32 | Cl.N=C(CS)NC1c2ccccc2-c2ccccc21 | 0 | – | Toxic | Toxic | Toxic | –
33 | Cl.N=C(CS)Nc1ccccc1 | 0 | – | Toxic | Toxic | Toxic | –
34 | Cl.N=C(CS)Nc1cccc2ccccc12 | 64 | – | Toxic | Toxic | Toxic | –
35 | Cl.N=C(CS)Nc1cccc2c1CCCC2 | 14 | – | Toxic | Toxic | Toxic | –
36 | CN(C)C(=N)CS.Cl | – | 62 | Toxic | Toxic | Toxic | 0
37 | CN(Cc1ccccc1)C(=N)CS.Cl | 0 | – | Toxic | Toxic | Toxic | –
38 | Cl.N=C(CS)N1CC2CCC(CC2)C1 | 92 | – | Toxic | Toxic | Toxic | –
39 | O=C(CS)NCc1ccccc1 | – | 0 | Toxic | Toxic | Toxic | –
40 | O=C(CS)NC1CCCCC1 | – | 0 | Toxic | Toxic | Toxic | –
41 | O=C(CS)NC12CC3CC(CC(C3)C1)C2 | 58 | – | Toxic | Toxic | Toxic | –
42 | CC(S)C(=N)NCC(C)(C)C.Cl (configuration not stated) | 28 | 0 | Toxic | Toxic | Toxic | –
43 | CC(C)(C)CNC(=N)CCCS.Cl | – | 11 | Toxic | Toxic | Toxic | –
44 | Cl.N=C(CSSCC(=N)NCc1ccccc1)NCc1ccccc1 | – | – | Toxic | Toxic | Toxic | 84
45 | CC(C)(C)CNC(=N)CCSSCCC(=N)NCC(C)(C)C.Cl | 75 | 21 | Toxic | Toxic | Toxic | –
46 | Cl.N=C(CCSSCCC(=N)NCc1ccccc1)NCc1ccccc1 | 42 | – | Toxic | Toxic | Toxic | –
47 | CC(C)(C)CNC(=N)CO.Cl | 61 | 22 | Toxic | Toxic | Toxic | –
48 | Cl.N=C(CO)NCc1ccccc1 | 0 | – | Toxic | Toxic | Toxic | –
49 | CC(=N)NCc1ccccc1.Cl | 19 | – | Toxic | Toxic | Toxic | –
50 | CC(=N)NC1CCCCC1 | 0 | – | Toxic | Toxic | Toxic | –
51 | Cl.N=C(CS)N[C@@H]1C[C@H]2CC[C@H]1C2 (relative stereo) | – | 94 | Toxic | Toxic | Toxic | –
52 | CSCC(=N)NC[C@@H]1C[C@H]2CC[C@H]1C2 (relative stereo) | – | 35 | Toxic | Toxic | Toxic | –
53 | Cl.N=C(CS)NC[C@@H]1C[C@H]2CC[C@H]1C2 (relative stereo; 15) | – | – | Toxic | Toxic | Toxic | –
